In the M2OR odorant receptor database:

What was measured:
Settings in all cases: stereoisomer not certain
[1] = test system: T1, A0A140T8K0
T1 sequence (whole entry): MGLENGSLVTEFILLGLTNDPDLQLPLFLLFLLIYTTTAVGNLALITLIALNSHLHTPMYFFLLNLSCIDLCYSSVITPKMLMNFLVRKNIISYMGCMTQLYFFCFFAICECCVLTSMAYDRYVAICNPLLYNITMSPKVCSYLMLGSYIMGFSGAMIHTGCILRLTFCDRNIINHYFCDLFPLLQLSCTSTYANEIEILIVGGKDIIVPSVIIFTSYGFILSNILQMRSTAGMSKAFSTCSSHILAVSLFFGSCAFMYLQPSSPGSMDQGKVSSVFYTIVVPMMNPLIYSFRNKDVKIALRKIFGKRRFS
Procedure, shortened: (§1)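 Each receptor–molecule pair is labelled responsive or non-responsive (inactive) according to whether the original authors judged the measured signal statistically different from baseline. The data were taken from the main text and supplementary material of published papers and checked for typos and inconsistencies. Assay methods differed by source, with transient luciferase assays in mammalian cell lines being common.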

[2] = test system: T2, A0A140T8K4
T2 sequence (whole entry): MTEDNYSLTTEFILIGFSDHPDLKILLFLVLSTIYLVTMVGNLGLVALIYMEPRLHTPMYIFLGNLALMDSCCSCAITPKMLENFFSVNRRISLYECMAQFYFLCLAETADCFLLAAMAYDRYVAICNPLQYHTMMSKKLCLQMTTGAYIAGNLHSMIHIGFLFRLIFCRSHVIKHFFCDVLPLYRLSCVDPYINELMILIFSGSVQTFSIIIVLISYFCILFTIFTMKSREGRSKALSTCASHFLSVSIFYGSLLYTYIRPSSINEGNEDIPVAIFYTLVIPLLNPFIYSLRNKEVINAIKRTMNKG
Procedure, shortened: as §1

[3] = test system: T3, A0A1L1SVG7
T3 sequence (whole entry): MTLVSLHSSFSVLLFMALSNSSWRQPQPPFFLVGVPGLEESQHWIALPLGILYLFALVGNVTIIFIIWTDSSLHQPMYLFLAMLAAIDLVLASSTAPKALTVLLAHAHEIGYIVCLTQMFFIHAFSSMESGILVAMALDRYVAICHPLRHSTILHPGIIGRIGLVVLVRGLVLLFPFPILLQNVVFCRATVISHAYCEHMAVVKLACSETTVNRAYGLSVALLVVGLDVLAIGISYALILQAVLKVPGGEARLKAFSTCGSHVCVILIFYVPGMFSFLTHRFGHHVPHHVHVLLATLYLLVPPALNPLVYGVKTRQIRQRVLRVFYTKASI
Procedure, shortened: as §1

[4] = test system: A0A2J8KNW9
Procedure, shortened: as §1

[5] = test system: A0A2R8ZMP6
Procedure, shortened: as §1
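Also: active if original authors judged signal statistically different from baseline.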

C=C(C)C1CCC(C)C(=O)C1 (configuration not stated)
odorant receptor agonist call [1]: inactive
odorant receptor agonist call [2]: active
odorant receptor agonist call [3]: inactive

CC(=O)OCc1ccccc1
odorant receptor agonist call [1]: inactive
odorant receptor agonist call [2]: inactive
odorant receptor agonist call [3]: inactive

CCCCCCO
odorant receptor agonist call [1]: inactive
odorant receptor agonist call [2]: inactive
odorant receptor agonist call [3]: inactive

CCCCC(C)=O
odorant receptor agonist call [1]: inactive
odorant receptor agonist call [2]: inactive
odorant receptor agonist call [3]: inactive

CC(=O)Oc1ccccc1
odorant receptor agonist call [1]: inactive
odorant receptor agonist call [2]: inactive
odorant receptor agonist call [3]: inactive

CCCCCC(=O)CC
odorant receptor agonist call [1]: inactive
odorant receptor agonist call [2]: inactive
odorant receptor agonist call [3]: inactive

CCCCC(=O)O
odorant receptor agonist call [1]: inactive
odorant receptor agonist call [2]: inactive
odorant receptor agonist call [3]: inactive

C1CCOCC1
odorant receptor agonist call [1]: inactive

CCCC(=O)C(C)=O
odorant receptor agonist call [1]: inactive
odorant receptor agonist call [2]: inactive
odorant receptor agonist call [3]: inactive

CCCCCCCCCC(=O)[O-].[H+]
odorant receptor agonist call [1]: inactive
odorant receptor agonist call [2]: inactive
odorant receptor agonist call [3]: active

C=CCOC(=O)CCCCCC
odorant receptor agonist call [1]: inactive
odorant receptor agonist call [2]: inactive
odorant receptor agonist call [3]: inactive

CCCCCCCCCS
odorant receptor agonist call [1]: inactive
odorant receptor agonist call [2]: inactive
odorant receptor agonist call [3]: inactive

CC(=O)OCC=C(C)C
odorant receptor agonist call [1]: inactive
odorant receptor agonist call [2]: inactive
odorant receptor agonist call [3]: inactive

CC12CCC(CC1=O)C2(C)C (configuration not stated)
odorant receptor agonist call [1]: inactive
odorant receptor agonist call [2]: inactive
odorant receptor agonist call [3]: inactive

COc1cc(C(=O)O)ccc1O
odorant receptor agonist call [1]: inactive
odorant receptor agonist call [2]: inactive
odorant receptor agonist call [3]: inactive

CCCCCCCCO
odorant receptor agonist call [1]: inactive
odorant receptor agonist call [2]: inactive
odorant receptor agonist call [3]: inactive

O=C(c1ccccc1)c1ccccc1
odorant receptor agonist call [1]: inactive
odorant receptor agonist call [2]: inactive
odorant receptor agonist call [3]: inactive

CCCCCCCCC(=O)O
odorant receptor agonist call [1]: inactive
odorant receptor agonist call [2]: inactive
odorant receptor agonist call [3]: active

CCC=CCCCCC=O
odorant receptor agonist call [1]: inactive

CCCCOC=O
odorant receptor agonist call [1]: inactive
odorant receptor agonist call [2]: inactive
odorant receptor agonist call [3]: inactive

Cc1ccc(C(C)C)c(O)c1
odorant receptor agonist call [1]: inactive

CCCCCCCCS
odorant receptor agonist call [1]: inactive
odorant receptor agonist call [2]: inactive
odorant receptor agonist call [3]: inactive

CCCCCC=O
odorant receptor agonist call [1]: inactive
odorant receptor agonist call [2]: inactive
odorant receptor agonist call [3]: inactive

CCC(=O)O
odorant receptor agonist call [1]: inactive
odorant receptor agonist call [2]: inactive
odorant receptor agonist call [3]: inactive

CCCCCC1=C(C)CCC1=O
odorant receptor agonist call [1]: inactive
odorant receptor agonist call [2]: inactive
odorant receptor agonist call [3]: inactive

C=C(C)C1CCC(C)C(O)C1 (configuration not stated)
odorant receptor agonist call [1]: inactive

CCCCCCCCCCO
odorant receptor agonist call [1]: inactive
odorant receptor agonist call [2]: inactive
odorant receptor agonist call [3]: inactive

CC(C)=CCCC(C)=CCO
odorant receptor agonist call [1]: inactive
odorant receptor agonist call [2]: inactive
odorant receptor agonist call [3]: inactive

CCOC(=O)CC(C)C
odorant receptor agonist call [1]: inactive

CCCCC(=O)CC
odorant receptor agonist call [1]: inactive
odorant receptor agonist call [2]: inactive
odorant receptor agonist call [3]: inactive

CC(=O)C1(C)CC2=C(CCCC2(C)C)CC1C (configuration not stated)
odorant receptor agonist call [1]: inactive

c1ccccc1
odorant receptor agonist call [1]: inactive
odorant receptor agonist call [2]: inactive
odorant receptor agonist call [3]: inactive

CCCCCOC(=O)CCCCC
odorant receptor agonist call [1]: inactive
odorant receptor agonist call [2]: inactive
odorant receptor agonist call [3]: inactive

C=CC(=C)CCC=C(C)C
odorant receptor agonist call [1]: inactive

CCCCCC(C=O)=Cc1ccccc1
odorant receptor agonist call [1]: inactive

CCC(=O)C(=O)CC
odorant receptor agonist call [1]: inactive
odorant receptor agonist call [2]: inactive
odorant receptor agonist call [3]: inactive

CCOC(=O)C(C)C
odorant receptor agonist call [1]: inactive
odorant receptor agonist call [2]: inactive
odorant receptor agonist call [3]: inactive

CCC(S)C(C)CO (configuration not stated)
odorant receptor agonist call [4]: inactive
odorant receptor agonist call [5]: inactive
